Assay results from ChEMBL document CHEMBL1129356, “Novel 3,7-diheterabicyclo[3.3.1]nonanes that possess predominant class III antiarrhythmic activity in 1-4 day post infarction dog models: X-ray diffraction analysis of 3-[4-(1H-imidazol-1-yl)benzoyl]-7-isopropyl-3,7-diazabicyclo[3.3.1]nona ne dihydroperchlorate” (1996).
Active and inactive are the calls of the source.

Legend:
Canis familiaris [1] = experiment: Antiarrhythmic property His-Purkinje conduction time(post drug) is compared to lidocaine(2) using doses(3 and 6 mg/kg); No effect; assay type: functional, organism-based; design: dose 6 mg/kg; details: Canis lupus familiaris; His-Purkinje system
Summary of the method: (§1)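 Mongrel dogs (about 12–25 kg), 1–4 days after coronary occlusion infarction, under sodium pentobarbital (~30 mg/kg) with 12-lead ECG monitoring. Agents and lidocaine were given iv at 3 and 6 mg/kg. Programmed ventricular stimulation was applied at baseline, about 2–5 min after each dose, and at 30 min. SVT was defined as ≥250 beats/min lasting ≥30 s. Pre means drug-free; post means after dosing.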

Canis familiaris [2] = experiment: Tested for antiarrhythmic property by measuring ability to decrease Mean blood pressure (drug free) is compared to Lidocaine using doses(3 and 6 mg/kg).; assay type: functional, Canis lupus familiaris; summary of the method: as §1
Canis familiaris [3] = experiment: Antiarrhythmic property ventricular effective refractory period(drug free) is compared to lidocaine(2) using doses(3 and 6 mg/kg); assay type: functional, Canis lupus familiaris, Heart; summary of the method: as §1
Canis familiaris [4] = experiment: Antiarrhythmic property is compared to lidocaine(2) using doses(3 and 6 mg/kg). Time required for the ventricular myocardium to undergo depolarization and repolarization ((post drug); assay type: functional, Canis lupus familiaris; summary of the method: as §1
Canis familiaris [5] = experiment: Antiarrhythmic property His-Purkinje conduction time(drug free) is compared to lidocaine(2) using doses(3 and 6 mg/kg); No effect; assay type: functional, organism-based; design: dose 6 mg/kg; details: Canis lupus familiaris; His-Purkinje system; summary of the method: as §1
Canis familiaris [6] = experiment: Antiarrhythmic property A-V nodal conduction time(drug free) is compared to lidocaine(2) using doses(3 and 6 mg/kg); assay type: functional, Canis lupus familiaris, Heart; summary of the method: as §1
Canis familiaris [7] = experiment: Tested for antiarrhythmic property by measuring ability to decrease heart rate (drug free) is compared to Lidocaine using doses (3 and 6 mg/kg).; assay type: functional, Canis lupus familiaris; summary of the method: as §1
Canis familiaris [8] = experiment: Tested for antiarrhythmic property by measuring ability to decrease heart rate(post drug) is compared to Lidocaine using doses(3 and 6 mg/kg).; assay type: functional, Canis lupus familiaris; summary of the method: as §1
Canis familiaris [9] = experiment: Antiarrhythmic property is compared to lidocaine(2) using doses(3 and 6 mg/kg). Time required for the ventricular myocardium to undergo depolarization and repolarization (drug free); assay type: functional, Canis lupus familiaris; summary of the method: as §1
Canis familiaris [10] = experiment: (§2) Antiarrhythmic property Nonsustained ventricular tachycardia is compared to lidocaine(2) using dose of (3 and 6 mg/kg); assay type: functional, Canis lupus familiaris, Heart; summary of the method: as §1
Canis familiaris [11] = experiment: Tested for antiarrhythmic property by measuring ability to decrease Mean blood pressure (post drug) is compared to Lidocaine using doses(3 and 6 mg/kg); assay type: functional, Canis lupus familiaris; summary of the method: as §1
Canis familiaris [12] = experiment: Antiarrhythmic property A-V nodal conduction time(post drug) is compared to lidocaine(2) using dose (3 and 6 mg/kg); assay type: functional, Canis lupus familiaris, Heart; summary of the method: as §1
Canis familiaris [13] = experiment: Tested for antiarrhythmic property by measuring ability to decrease heart rate(drug free) is compared to Lidocaine using doses (3 and 6 mg/kg).; assay type: functional, Canis lupus familiaris; summary of the method: as §1
Canis familiaris [14] = experiment: Tested for antiarrhythmic property by measuring ability to decrease Mean blood pressure(post drug) is compared to Lidocaine using doses(3 and 6 mg/kg); assay type: functional, Canis lupus familiaris; summary of the method: as §1
Canis familiaris [15] = experiment: Antiarrhythmic property A-V nodal conduction time(post drug) is compared to lidocaine(2) using doses(3 and 6 mg/kg); assay type: functional, Canis lupus familiaris, Heart; summary of the method: as §1
Canis familiaris [16] = experiment: Antiarrhythmic property ventricular effective refractory period(post drug) is compared to lidocaine(2) using doses(3 and 6 mg/kg); assay type: functional, Canis lupus familiaris, Heart; summary of the method: as §1
Canis familiaris [17] = experiment: Antiarrhythmic property A-V nodal conduction time(post drug) is compared to lidocaine(2) using dose (3 and 6 mg/kg); No effect; assay type: functional, organism-based; design: dose 6 mg/kg; details: Canis lupus familiaris; Heart
Summary of the method: (§3)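 Mongrel dogs (~12–25 kg), 1–4 days after coronary occlusion leaving a surviving epicardial rim, anesthetized with sodium pentobarbital (~30 mg/kg). 12-lead ECG monitored throughout. Agent given iv at 3 and 6 mg/kg. Parameters recorded before (drug free) and after dosing. Programmed electrical stimulation tested SVT inducibility (≥250 beats/min, ≥30 s) at baseline, ~2–5 min after each dose, and at 30 min.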

Canis familiaris [18] = experiment: Antiarrhythmic property compared to lidocaine(2) using doses(3 and 6 mg/kg). Time required for the ventricular myocardium to undergo depolarization and repolarization (drug free); No effect; assay type: functional, organism-based; design: dose 6 mg/kg; details: Canis lupus familiaris; summary of the method: as §1
Canis familiaris [19] = experiment: Antiarrhythmic property Mean blood pressure (drug free) is compared to Lidocaine using doses(3 and 6 mg/kg).; assay type: functional, Canis lupus familiaris; summary of the method: as §3
Canis familiaris [20] = experiment: Antiarrhythmic property compared to lidocaine(2) using doses(3 and 6 mg/kg). Time required for the ventricular myocardium to undergo depolarization and repolarization ((post drug); No effect; assay type: functional, organism-based; design: dose 6 mg/kg; details: Canis lupus familiaris; summary of the method: as §1
Canis familiaris [21] = experiment: Antiarrhythmic property Heart rate (drug free) is compared to Lidocaine using doses (3 and 6 mg/kg).; assay type: functional, Canis lupus familiaris; summary of the method: as §3
Canis familiaris [22] = experiment: Antiarrhythmic property ventricular effective refractory period(post drug) is compared to lidocaine(2) using doses(3 and 6 mg/kg); No effect; assay type: functional, organism-based; design: dose 6 mg/kg; details: Canis lupus familiaris; Heart; summary of the method: as §3
Canis familiaris [23] = experiment: as §2; assay type: functional, Canis lupus familiaris, Heart; summary of the method: as §3; remark: listed apart in the source
Canis familiaris [24] = experiment: Antiarrhythmic property ventricular effective refractory period(drug free) is compared to lidocaine(2) using doses(3 and 6 mg/kg); No effect; assay type: functional, organism-based; design: dose 6 mg/kg; details: Canis lupus familiaris; Heart; summary of the method: as §3
Canis familiaris [25] = experiment: Antiarrhythmic property His-Purkinje conduction time(post drug) is compared to lidocaine(2) using dose(3 and 6 mg/kg); No effect; assay type: functional, organism-based; design: dose 6 mg/kg; details: Canis lupus familiaris; His-Purkinje system; summary of the method: as §1
Canis familiaris [26] = experiment: Antiarrhythmic property Heart rate (post drug) is compared to Lidocaine using doses(3 and 6 mg/kg). system.; assay type: functional, Canis lupus familiaris; summary of the method: as §3
Canis familiaris [27] = experiment: Antiarrhythmic property Mean blood pressure(post drug) is compared to Lidocaine using doses(3 and 6 mg/kg); assay type: functional, Canis lupus familiaris; summary of the method: as §3
Canis familiaris [28] = experiment: (§4) Antiarrhythmic property A-V nodal conduction time(drug free) is compared to lidocaine(2) using doses(3 and 6 mg/kg); No effect; assay type: functional, organism-based; design: dose 6 mg/kg; details: Canis lupus familiaris; Heart; summary of the method: as §3
Canis familiaris [29] = experiment: (§5) Antiarrhythmic property is compared to lidocaine(2) using doses(3 and 6 mg/kg). Time required for the ventricular myocardium to undergo depolarization and repolarization ((post drug); No effect; assay type: functional, organism-based; design: dose 6 mg/kg; details: Canis lupus familiaris; summary of the method: as §3
Canis familiaris [30] = experiment: Antiarrhythmic properties are compared to lidocaine(2) using doses(3 and 6 mg/kg). Time required for the ventricular myocardium to undergo depolarization and repolarization (drug free); No effect; assay type: functional, organism-based; design: dose 6 mg/kg; details: Canis lupus familiaris; summary of the method: as §3
Canis familiaris [31] = experiment: Antiarrhythmic properties are compared to lidocaine(2) using doses(3 and 6 mg/kg). Time required for the ventricular myocardium to undergo depolarization and repolarization ((post drug); No effect; assay type: functional, organism-based; design: dose 6 mg/kg; details: Canis lupus familiaris; summary of the method: as §3
Canis familiaris [32] = experiment: (§6) Antiarrhythmic property is compared to lidocaine(2) using doses(3 and 6 mg/kg). Time required for the ventricular myocardium to undergo depolarization and repolarization (drug free); No effect; assay type: functional, organism-based; design: dose 6 mg/kg; details: Canis lupus familiaris; summary of the method: as §3
Canis familiaris [33] = experiment: as §4; assay type: functional, organism-based; design: dose 6 mg/kg; details: Canis lupus familiaris; Heart; summary of the method: as §1; remark: listed apart in the source
Canis familiaris [34] = experiment: Antiarrhythmic property A-V nodal conduction time(post drug) is compared to lidocaine(2) using doses(3 and 6 mg/kg); No effect; assay type: functional, organism-based; design: dose 6 mg/kg; details: Canis lupus familiaris; Heart; summary of the method: as §1
Canis familiaris [35] = experiment: as §6; assay type: functional, organism-based; design: dose 6 mg/kg; details: Canis lupus familiaris; summary of the method: as §1; remark: listed apart in the source
Canis familiaris [36] = experiment: as §5; assay type: functional, organism-based; design: dose 6 mg/kg; details: Canis lupus familiaris; summary of the method: as §1; remark: listed apart in the source
Canis familiaris [37] = experiment: Tested for antiarrhythmic property by measuring ability to decrease heart rate(drug free) is compared to Lidocaine using doses (3 and 6 mg/kg); No effect; assay type: functional, organism-based; design: dose 6 mg/kg; details: Canis lupus familiaris; summary of the method: as §1
Canis familiaris [38] = experiment: Tested for antiarrhythmic property by measuring ability to decrease heart rate(post drug) is compared to Lidocaine using doses(3 and 6 mg/kg); No effect; assay type: functional, organism-based; design: dose 6 mg/kg; details: Canis lupus familiaris; summary of the method: as §1

Compound	HV interval (Canis familiaris [1])	MBP (Canis familiaris [2])	VERP (Canis familiaris [3])	QT (Canis familiaris [4])	HV interval (Canis familiaris [5])	AH interval (Canis familiaris [6])	HR (Canis familiaris [8])	QT (Canis familiaris [9])	MBP (Canis familiaris [14])	VERP (Canis familiaris [16])	AH interval (Canis familiaris [17])	VERP (Canis familiaris [22])	VERP (Canis familiaris [24])	AH interval (Canis familiaris [28])	further results
O=C(c1ccc(Cl)cc1)N1CC2CC(CN(CC3CC3)C2)C1	inactive	88 mmHg	170 ms	250 ms	inactive	60 ms	105 beats min-1	215 ms	–	–	–	–	–	–	HR (Canis familiaris [7]): 125 beats min-1; VERP (Canis familiaris [10]): 220 ms; MBP (Canis familiaris [11]): 98 mmHg; AH interval (Canis familiaris [12]): 68 ms
CC(C)N1CC2CC(CN(C(=O)c3ccc([N+](=O)[O-])cc3)C2)C1.Cl	–	95 mmHg	160 ms	260 ms	–	60 ms	100 beats min-1	220 ms	75 mmHg	230 ms	–	–	–	–	HR (Canis familiaris [13]): 130 beats min-1; NSVT (Canis familiaris [3]): 6 mg/kg; AH interval (Canis familiaris [15]): 75 ms
c1ccc(CN2CC3CN(CC4CC4)CC(C2)C32SCCS2)cc1	–	–	–	–	inactive	–	–	–	–	–	inactive	inactive	inactive	inactive	QT (Canis familiaris [18]): inactive; MBP (Canis familiaris [19]): 105 mmHg; QT (Canis familiaris [20]): inactive; HR (Canis familiaris [21]): 148 beats min-1; NSVT (Canis familiaris [23]): 3 mg/kg; HV interval (Canis familiaris [25]): inactive; HR (Canis familiaris [26]): 148 beats min-1; MBP (Canis familiaris [27]): 105 mmHg
c1ccc(CN2CC3CSCC(C3)C2)cc1	–	–	–	–	–	–	–	–	–	–	inactive	inactive	inactive	inactive	QT (Canis familiaris [29]): inactive; QT (Canis familiaris [30]): inactive; QT (Canis familiaris [31]): inactive; QT (Canis familiaris [32]): inactive
CCN(CC)CC(=O)Nc1c(C)cccc1C [LIDOCAINE]	inactive	105 mmHg	142 ms	–	inactive	–	–	–	84 mmHg	167 ms	–	–	–	–	AH interval (Canis familiaris [33]): inactive; AH interval (Canis familiaris [34]): inactive; QT interval (Canis familiaris [35]): inactive; QT interval (Canis familiaris [36]): inactive; HR (Canis familiaris [37]): inactive; HR (Canis familiaris [38]): inactive
